Measurements taken from ChEMBL document CHEMBL1770071, “Multitargeted drugs discovery: balancing anti-amyloid and anticholinesterase capacity in a single chemical entity” (Bioorg Med Chem Lett, 2011).

Tests used:
SH-SY5Y [1] = test: Neuroprotective activity in human SH-SY5Y cells assessed as inhibition of amyloid beta(1-42)-induced neurotoxicity at 1 uM incubated for 3 hrs by MTT assay; type: functional; design: scale not given: the % may be the effect or the level left
In short: (§1)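 Human neuronal-like SH-SY5Y cells exposed for 3 h to Aβ1–42 pre-aggregated to oligomers, with compound present. Viability read by MTT colorimetric assay. Result expressed as % inhibition of oligomer-induced neurotoxicity, mean ± SD of at least two independent experiments.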

SH-SY5Y [2] = test: Neuroprotective activity in human SH-SY5Y cells assessed as inhibition of amyloid beta(1-42)-induced neurotoxicity at 10 uM incubated for 3 hrs by MTT assay; type: functional; design: scale not given: the % may be the effect or the level left; in short: as §1
[3] = Neurotoxicity in human SH-SY5Y cells assessed as decrease in cell viability by MTT assay; type: toxicity, cell-based
In short: (§2)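 SH-SY5Y human neuronal-like cells treated with compound alone for 24 h, with viability read by colorimetric MTT assay. IC50 is the concentration giving 50% inhibition of neuronal viability. Range tested 1–50 µM.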

SH-SY5Y [4] = test: Neurotoxicity in human SH-SY5Y cells assessed as cell viability at 0.1 to 1 uM by MTT assay; type: toxicity, cell-based
[5] = Inhibition of amyloid beta (1-42) aggregation at 10 uM by thioflavin T based fluorometric assay
In short: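 Aβ1-42 self-induced aggregation, read by thioflavin T fluorescence, with Aβ1-42 to inhibitor ratio 5/1. Reported as % inhibition. Mean of two independent experiments, each in duplicate. Controls added compound to already-aggregated Aβ after ThT dilution to exclude ThT displacement.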

Cholinesterase = Cholinesterase (Homo sapiens, UniProt P06276); test: Inhibition of human serum BuChE
In short: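 BuChE purified from human serum; activity read by Ellman's method. IC50 is the inhibitor concentration that cuts enzyme activity by 50%, taken as the mean of two independent measurements each run in duplicate.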

SH-SY5Y [6] = test: Neurotoxicity in human SH-SY5Y cells assessed as decrease in cell viability at 1 to 50 uM by MTT assay; type: toxicity, cell-based; in short: as §2
Acetylcholinesterase = Acetylcholinesterase (Homo sapiens, UniProt P22303); test: Inhibition of human serum AChE
SH-SY5Y [7] = test: Neurotoxicity in human SH-SY5Y cells assessed as cell viability at 0.1 to 10 uM by MTT assay; type: toxicity, cell-based

Acetylcholinesterase, sequence (P22303 whole entry): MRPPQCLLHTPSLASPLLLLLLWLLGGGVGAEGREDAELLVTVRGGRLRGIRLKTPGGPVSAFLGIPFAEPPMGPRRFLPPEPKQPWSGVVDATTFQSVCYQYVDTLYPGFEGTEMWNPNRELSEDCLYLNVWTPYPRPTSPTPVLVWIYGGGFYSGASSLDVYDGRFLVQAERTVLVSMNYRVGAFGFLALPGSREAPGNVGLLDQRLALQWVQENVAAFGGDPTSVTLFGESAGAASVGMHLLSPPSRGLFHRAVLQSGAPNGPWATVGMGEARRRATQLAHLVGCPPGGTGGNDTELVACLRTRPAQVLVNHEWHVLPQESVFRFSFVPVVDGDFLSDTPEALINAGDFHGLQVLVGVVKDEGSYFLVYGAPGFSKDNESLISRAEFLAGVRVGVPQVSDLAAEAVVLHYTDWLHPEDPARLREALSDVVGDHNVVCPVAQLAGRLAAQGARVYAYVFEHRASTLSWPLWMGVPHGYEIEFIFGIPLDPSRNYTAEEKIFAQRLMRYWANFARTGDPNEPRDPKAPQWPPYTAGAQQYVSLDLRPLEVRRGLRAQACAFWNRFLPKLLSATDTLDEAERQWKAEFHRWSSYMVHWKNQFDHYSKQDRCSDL
Cholinesterase, sequence (P06276 whole entry): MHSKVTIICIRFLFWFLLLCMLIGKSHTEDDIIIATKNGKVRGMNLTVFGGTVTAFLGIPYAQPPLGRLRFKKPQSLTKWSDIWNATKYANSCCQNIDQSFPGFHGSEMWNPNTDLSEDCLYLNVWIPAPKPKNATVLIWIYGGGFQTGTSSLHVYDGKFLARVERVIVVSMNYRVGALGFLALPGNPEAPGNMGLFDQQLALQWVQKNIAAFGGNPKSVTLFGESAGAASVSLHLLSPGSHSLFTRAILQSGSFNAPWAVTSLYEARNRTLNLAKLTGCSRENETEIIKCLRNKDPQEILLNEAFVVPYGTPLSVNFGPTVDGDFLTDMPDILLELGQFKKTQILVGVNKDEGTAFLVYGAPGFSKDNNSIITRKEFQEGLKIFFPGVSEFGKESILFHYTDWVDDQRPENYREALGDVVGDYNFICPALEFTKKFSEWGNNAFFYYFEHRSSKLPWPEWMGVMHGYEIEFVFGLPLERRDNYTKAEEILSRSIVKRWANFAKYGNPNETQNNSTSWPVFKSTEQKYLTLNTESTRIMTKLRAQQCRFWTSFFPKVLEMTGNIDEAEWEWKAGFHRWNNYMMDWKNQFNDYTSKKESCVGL

For `CCN(CCCCCCNC1=CC(=O)C(NCCCCCCN(CC)Cc2ccccc2OC)=CC1=O)Cc1ccccc1OC` [MEMOQUIN], the Activity (SH-SY5Y [1]) was 70%, the Activity (SH-SY5Y [2]) was 80% and the IC50 [3] was 19.4 µM. For the same compound, the Activity (SH-SY5Y [4]) was “Non-toxic”.

Work on `COc1cc(/C=C/C(=O)CC(=O)/C=C/c2ccc(O)c(OC)c2)ccc1O` yielded an inhibition [5] of 34.4%.

For `O=C1C=C(NCCCNCc2nc3ccccc3s2)C(=O)C=C1NCCCNCc1nc2ccccc2s1`, the Activity (SH-SY5Y [1]) was 25%, the IC50 (Cholinesterase) was > 10 µM and the inhibition [5] was 16.2%. For the same compound, the Activity (SH-SY5Y [4]) was “Non-toxic”, the Activity (SH-SY5Y [6]) was “Non-toxic” and the IC50 (Acetylcholinesterase) was > 10 µM.

`COc1cc(CNCCCCCCNC2=CC(=O)C(NCCCCCCNCc3ccc(O)c(OC)c3)=CC2=O)ccc1O` gave an IC50 (Cholinesterase) of 1.6 µM, an inhibition [5] of 50.4% and an IC50 (Acetylcholinesterase) of 0.102 µM.

Work on `O=C1C=C(NCCCCCCNCc2ccc(-c3nc4ccccc4s3)cc2)C(=O)C=C1NCCCCCCNCc1ccc(-c2nc3ccccc3s2)cc1` yielded an IC50 (Cholinesterase) of 27.3 µM, an inhibition [5] of 25.7% and an IC50 (Acetylcholinesterase) of 0.305 µM.

Work on `O=C1C=C(NCCCNCc2ccc(-c3nc4ccccc4s3)cc2)C(=O)C=C1NCCCNCc1ccc(-c2nc3ccccc3s2)cc1` yielded an IC50 (Cholinesterase) of 35.3 µM, an inhibition [5] of 41.4% and an IC50 (Acetylcholinesterase) of 31.4 µM.

In the case of `O=C1C=C(NCCCCCCNCc2cc3ccccc3o2)C(=O)C=C1NCCCCCCNCc1cc2ccccc2o1`, the IC50 (Cholinesterase) is reported as 84.2 µM, the inhibition [5] is reported as 18.4% and the IC50 (Acetylcholinesterase) is reported as > 10 µM.

With `O=C1C=C(NCCCCCCNCc2nc3ccccc3s2)C(=O)C=C1NCCCCCCNCc1nc2ccccc2s1` the IC50 (Cholinesterase) was > 10 µM, the inhibition [5] was 18.5% and the IC50 (Acetylcholinesterase) was 22 µM.

For `COc1cc(CNCCCNC2=CC(=O)C(NCCCNCc3ccc(O)c(OC)c3)=CC2=O)ccc1O`, the Activity (SH-SY5Y [1]) was 25%, the Activity (SH-SY5Y [7]) was “Non-toxic” and the IC50 (Cholinesterase) was 8.24 µM. The inhibition [5] was 22%, the Activity (SH-SY5Y [6]) was “Non-toxic” and the IC50 (Acetylcholinesterase) was 0.198 µM.

With `O=C1C=C(NCCCNCc2cc3ccccc3o2)C(=O)C=C1NCCCNCc1cc2ccccc2o1` the Activity (SH-SY5Y [1]) was 25%, the IC50 (Cholinesterase) was 2.6 µM and the inhibition [5] was 27.2%. For the same compound, the IC50 [3] was 14.8 µM, the Activity (SH-SY5Y [4]) was “Non-toxic” and the IC50 (Acetylcholinesterase) was 21.8 µM.
